In ChEMBL document CHEMBL4414562, “Discovery of the First in Vivo Active Inhibitors of the Soluble Epoxide Hydrolase Phosphatase Domain” (J Med Chem, 2019) one finds IC50 and Activity data, which are given here for 2 molecules.

The target of assay [1] is T1, Bifunctional epoxide hydrolase 2 (Rattus norvegicus, UniProt P80299).
T1 sequence (P80299 whole entry): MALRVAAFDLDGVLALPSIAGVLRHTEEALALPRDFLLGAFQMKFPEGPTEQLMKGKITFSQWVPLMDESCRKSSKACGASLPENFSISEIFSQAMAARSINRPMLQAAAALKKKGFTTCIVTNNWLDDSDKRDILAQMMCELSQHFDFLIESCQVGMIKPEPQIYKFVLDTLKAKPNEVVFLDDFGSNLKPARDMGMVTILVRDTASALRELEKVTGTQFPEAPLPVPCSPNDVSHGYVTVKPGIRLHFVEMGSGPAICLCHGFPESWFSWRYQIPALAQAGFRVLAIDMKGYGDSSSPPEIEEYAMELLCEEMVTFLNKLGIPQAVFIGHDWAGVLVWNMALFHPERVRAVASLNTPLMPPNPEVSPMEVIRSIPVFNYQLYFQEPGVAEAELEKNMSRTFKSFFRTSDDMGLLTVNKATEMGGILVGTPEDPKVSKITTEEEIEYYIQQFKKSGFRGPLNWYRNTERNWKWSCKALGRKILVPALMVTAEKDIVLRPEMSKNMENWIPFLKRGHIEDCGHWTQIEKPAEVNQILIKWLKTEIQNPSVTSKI
Briefly: Inhibition of hydrolase activity of full length rat soluble epoxide hydrolase pre-incubated for 30 mins before PHOME substrate addition by fluorescence based assay. Put shortly:
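Hydrolase assay with 0.1 μM full-length enzyme in Bis-Tris pH 7 containing 0.1 mg/mL BSA and 0.01% Triton X-100. […] Reaction started with PHOME (50 μM final). 6-Methoxynaphthaldehyde fluorescence (ex 330/em 465 nm) read every minute for 45 min. Triplicates.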

Assay [2] in a line: Inhibition of hexa-His-tagged human soluble epoxide hydrolase N-terminal phosphatase domain expressed in Escherichia coli BL21(DE3) pre-incubated for 30 mins before FDP substrate addition by fluorescence based assay.
The target in assay [3] is T2, Bifunctional epoxide hydrolase 2 (Mus musculus, UniProt P34914).
T2 sequence (P34914 whole entry): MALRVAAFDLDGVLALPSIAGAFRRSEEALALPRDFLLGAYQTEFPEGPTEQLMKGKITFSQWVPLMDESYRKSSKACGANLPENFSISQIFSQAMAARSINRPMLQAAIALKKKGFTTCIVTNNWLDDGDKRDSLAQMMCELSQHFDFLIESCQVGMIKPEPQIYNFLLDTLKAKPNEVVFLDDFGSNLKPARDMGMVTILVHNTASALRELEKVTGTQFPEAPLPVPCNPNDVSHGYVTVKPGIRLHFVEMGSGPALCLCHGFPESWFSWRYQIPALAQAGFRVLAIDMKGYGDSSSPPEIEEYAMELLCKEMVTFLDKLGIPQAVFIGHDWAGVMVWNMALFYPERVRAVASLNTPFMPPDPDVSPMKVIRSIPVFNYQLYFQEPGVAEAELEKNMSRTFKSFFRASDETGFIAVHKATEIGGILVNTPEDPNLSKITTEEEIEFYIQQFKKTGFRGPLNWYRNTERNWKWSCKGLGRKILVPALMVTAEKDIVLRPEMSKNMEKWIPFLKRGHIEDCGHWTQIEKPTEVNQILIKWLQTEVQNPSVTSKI
Briefly: Inhibition of phosphatase activity of full length mouse soluble epoxide hydrolase pre-incubated for 30 mins before FDP substrate addition by fluorescence based assay.

The target of assay [4] is T3, Prostaglandin G/H synthase 2 (Homo sapiens, UniProt P35354).
T3 sequence (P35354 whole entry): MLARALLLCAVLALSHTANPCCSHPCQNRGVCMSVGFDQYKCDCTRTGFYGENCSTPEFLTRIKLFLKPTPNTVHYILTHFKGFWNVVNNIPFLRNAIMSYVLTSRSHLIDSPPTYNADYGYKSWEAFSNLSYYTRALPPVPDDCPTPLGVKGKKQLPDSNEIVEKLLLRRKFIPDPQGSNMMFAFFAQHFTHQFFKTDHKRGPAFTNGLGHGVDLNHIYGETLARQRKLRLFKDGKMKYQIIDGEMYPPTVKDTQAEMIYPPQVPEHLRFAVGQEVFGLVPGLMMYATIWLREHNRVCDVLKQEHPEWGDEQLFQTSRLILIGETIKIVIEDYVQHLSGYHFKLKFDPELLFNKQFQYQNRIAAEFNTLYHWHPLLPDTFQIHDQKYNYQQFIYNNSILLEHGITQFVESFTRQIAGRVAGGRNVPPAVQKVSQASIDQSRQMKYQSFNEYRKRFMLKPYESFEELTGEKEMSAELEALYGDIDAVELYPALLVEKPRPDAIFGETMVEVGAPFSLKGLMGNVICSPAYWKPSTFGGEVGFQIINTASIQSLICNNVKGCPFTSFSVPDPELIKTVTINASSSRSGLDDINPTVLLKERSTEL
Briefly: Inhibition of COX2 in LPS-stimulated human monocytes assessed as reduction in PGE2 production by LC-tandem MIS analysis. Format: cell-based. Put shortly:
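Human monocytes resuspended in HBSS and pretreated with increasing compound concentrations before LPS challenge. PGE2 quantified by LC−MS/MS using PGE2-d4 isotope-dilution internal standard.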

Assay [5] addresses T4, Oxysterols receptor LXR-beta (Homo sapiens) (UniProt P55055).
T4 sequence (whole entry): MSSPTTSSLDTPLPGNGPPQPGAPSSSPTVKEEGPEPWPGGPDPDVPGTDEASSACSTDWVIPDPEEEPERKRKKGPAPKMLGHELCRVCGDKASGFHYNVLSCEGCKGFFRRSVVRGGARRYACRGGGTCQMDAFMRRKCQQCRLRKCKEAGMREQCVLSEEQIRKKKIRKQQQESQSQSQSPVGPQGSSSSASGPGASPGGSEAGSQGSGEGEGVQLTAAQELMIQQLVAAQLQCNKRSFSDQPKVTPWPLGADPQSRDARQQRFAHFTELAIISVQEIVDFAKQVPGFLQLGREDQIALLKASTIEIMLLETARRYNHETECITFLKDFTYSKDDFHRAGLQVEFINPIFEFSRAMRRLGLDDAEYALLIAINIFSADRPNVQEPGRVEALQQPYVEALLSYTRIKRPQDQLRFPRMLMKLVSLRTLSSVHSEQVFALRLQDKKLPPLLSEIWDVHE
Briefly: Activation of Gal4-fused human LXRbeta LBD transfected in HEK293T cells at 10 uM after 12 to 14 hrs by luciferase reporter gene assay. It counts as cell-based. The gist of the method: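 Gal4–human nuclear receptor LBD fusion (pFA-CMV-hNR-LBD) co-transfected with pFR-Luc and pRL-SV40 (Lipofectamine LTX) into HEK293T cells seeded the day before. 5 h post-transfection, compound added in Opti-MEM with 0.1% DMSO and incubated 12−14 h. Dual-Glo firefly/Renilla luciferase read. Activation expressed relative to reference agonist at 1 μM. Triplicates, ≥3 independent experiments.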

pIC50: −log10 of the molar value. Active and inactive are the calls of the source. The rule behind the calls is not given here.

What is called pIC50 is the negative decadic logarithm of the IC50, by convention in mol/L. In the case of `O=C(O)CCCc1nc(-c2ccc(Cl)c(Cl)c2)c(-c2ccccc2)o1`, the pIC50 was below 4.52 in assay [1], 7.24 in assay [2], below 4.52 in assay [3] and 6.38 in assay [4]. For the same molecule, the result in assay [5] was inactive.
With `O=C(O)CCc1nc(-c2ccccc2)c(-c2ccccc2)o1` [OXAPROZIN], the negative-log IC50 (pIC50) in assay [1] is below 3.52; in assay [2], 5.30; in assay [3], 4.45; in assay [4], 6.96. Moreover, the outcome in assay [5] was inactive.
